Activity calls are given as the source filed them. The calls are words filed in the database; no cut-off is given here.
Columns and labels:
MCF7 [1] = test: Antiproliferative activity against human MCF7 cells at 2 uM after 72 hrs by XTT assay; format: functional, cell-based
[2] = Antiproliferative activity against human RD cells after 72 hrs by XTT assay; format: functional, cell-based
In short: (§1)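 Cells plated at 1500–2000 per well by doubling time, treated after 24 h with a concentration series in six triplicate wells, and incubated 72 h without a medium change. XTT reagent was then added for 4 h at 37 °C and absorbance read at 490 nm. IC50 is the concentration halving absorbance versus untreated cells. Experiments run in triplicate.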

[3] = Antiproliferative activity against human SH-SY5Y cells after 72 hrs by XTT assay; format: functional, cell-based; in short: as §1
[4] = Antiproliferative activity against human A549 cells after 72 hrs by XTT assay; format: functional, cell-based; settings: A549, 72 h; in short: as §1
[5] = Antiproliferative activity against human LAN1 cells after 72 hrs by XTT assay; format: functional, cell-based; settings: LAN1, 72 h; in short: as §1
HeLa = test: Selectivity ratio of IC50 for human MCF7 cells to IC50 for human HeLa cells; format: functional
In short: (§2)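 XTT viability: 1500–2000 cells/well plated by doubling time; compounds added after 24 h, then 72 h further culture without medium change. XTT reagent 4 h at 37 °C, absorbance read at 490 nm. IC50 is the concentration halving absorbance versus untreated cells; triplicate experiments. Ratio is MCF7 IC50 divided by IC50 in the named line.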

MCF7 [6] = test: Selectivity ratio of IC50 for human MCF7 cells to IC50 for human T98G cells; format: functional; in short: as §2
[7] = Antiproliferative activity against human MRC5 cells after 72 hrs by XTT assay; format: cell-based; settings: MRC5, 72 h; in short: as §1
[8] = Cytotoxicity against human HeLa cells assessed as inhibition of colony formation at 0.03 uM after 2 weeks by crystal violet staining based assay relative to control; format: functional; settings: 336 h
In short: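 HeLa seeded at 100-200 cells/well in six-well plates and treated with 0.3 or 0.03 μM compound (DMSO control). Medium with compound changed every 3 days for about two weeks, until control colonies were visible. Colonies fixed and stained with 6.0% glutaraldehyde/0.5% crystal violet for 30 min, then counted against control. Done in triplicate.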

[9] = Cell cycle arrest in human HeLa cells assessed as G1 phase accumulation at 1 uM after 8 hrs by propidium iodide staining based flow cytometry (reference value: 62.7%); format: functional
[10] = Cell cycle arrest in human HeLa cells assessed as S phase accumulation at 1 uM after 8 hrs by propidium iodide staining based flow cytometry (reference value: 19.2%); format: functional
[11] = Cell cycle arrest in human MCF7 cells assessed as S phase accumulation at 1 uM after 24 hrs by propidium iodide staining based flow cytometry (reference value: 21.7 +/- 1.42%); format: functional
[12] = Cell cycle arrest in human MCF7 cells assessed as G1 phase accumulation at 1 uM after 144 hrs by propidium iodide staining based flow cytometry (reference value: 65.9%); format: functional
[13] = Cell cycle arrest in human NCI-H1299 cells assessed as G2/M phase accumulation at 1 uM after 24 hrs by propidium iodide staining based flow cytometry (reference value: 22.2 +/- 1.74%); format: functional
[14] = Cell cycle arrest in human NCI-H1299 cells assessed as G1 phase accumulation at 1 uM after 48 hrs by propidium iodide staining based flow cytometry (reference value: 81%); format: functional
[15] = Cell cycle arrest in human NCI-H1299 cells assessed as S phase accumulation at 1 uM after 48 hrs by propidium iodide staining based flow cytometry (reference value: 7.2%); format: functional
[16] = Cell cycle arrest in human RD cells assessed as subG1 phase accumulation at 1 uM after 24 hrs by propidium iodide staining based flow cytometry relative to DMSO control; format: functional
[17] = Cell cycle arrest in human RD cells assessed as G1 phase accumulation at 1 uM after 24 hrs by propidium iodide staining based flow cytometry (reference value: 56.7 +/- 1.48%); format: functional
[18] = Cell cycle arrest in human RD cells assessed as S phase accumulation at 1 uM after 24 hrs by propidium iodide staining based flow cytometry (reference value: 14.4 +/- 0.92%); format: functional
[19] = Cell cycle arrest in human RD cells assessed as G2/M phase accumulation at 1 uM after 24 hrs by propidium iodide staining based flow cytometry (reference value: 28.9 +/- 1.93%); format: functional
[20] = Cell cycle arrest in human T98G cells assessed as G1 phase accumulation at 1 uM after 24 hrs by propidium iodide staining based flow cytometry (reference value: 86.1 +/- 1.29%); format: functional
[21] = Cell cycle arrest in human SK-N-AS cells assessed as G1 phase accumulation at 1 uM after 24 hrs by propidium iodide staining based flow cytometry (reference value: 51.5 +/- 1.39%); format: functional
[22] = Cell cycle arrest in human A549 cells assessed as G2/M phase accumulation at 1 uM after 24 hrs by propidium iodide staining based flow cytometry (reference value: 27 +/- 1.32%); format: functional
[23] = Cell cycle arrest in human Kelly cells assessed as G2/M phase accumulation at 1 uM after 24 hrs by propidium iodide staining based flow cytometry (reference value: 18 +/- 1.28%); format: functional
[24] = Cell cycle arrest in human LAN1 cells assessed as G2/M phase accumulation at 1 uM after 24 hrs by propidium iodide staining based flow cytometry (reference value: 26.2 +/- 1.92%); format: functional
[25] = Cell cycle arrest in human PC3 cells assessed as G1 phase accumulation at 1 uM after 24 hrs by propidium iodide staining based flow cytometry (reference value: 67 +/- 1.47%); format: functional; settings: PC-3
[26] = Cell cycle arrest in human NB-1 cells assessed as G1 phase accumulation at 1 uM after 48 hrs by propidium iodide staining based flow cytometry (reference value: 85.9%); settings: nb1, 48 h
[27] = Cell cycle arrest in human NB1 hTERT cells assessed as G1 phase accumulation at 1 uM after 24 hrs by propidium iodide staining based flow cytometry (reference value: 52.3%); format: functional
MCF7 [28] = test: Increase in p53 expression in human MCF7 cells at 1 uM after 24 hrs by immunoblot method relative to control; format: functional
In short: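 After 24 h treatment at 1 μM, cells lysed in Tris pH 8/NaCl/glycerol/NP-40/EDTA buffer with protease inhibitors. Equal lysate amounts run on 10% SDS gels, blotted to nitrocellulose, probed for p53 with GAPDH as loading control, detected by enhanced chemiluminescence. Bands quantified by densitometry against GAPDH and compared with untreated cells; three independent experiments.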

[29] = Induction of apoptosis in human NB-1 cells assessed as live cells at 5 uM after 72 hrs by Annexin-V FITC/propidium iodide staining based flow cytometry (reference value: 93.3%); format: cell-based, NB1; settings: read-out: Activity
[30] = Induction of apoptosis in human NB-1 cells assessed as late apoptotic cells at 5 uM after 72 hrs by Annexin-V FITC/propidium iodide staining based flow cytometry (reference value: 3.3%); format: cell-based; settings: nb1, 72 h
[31] = Induction of apoptosis in human NB1 hTERT cells assessed as late apoptotic cells at 5 uM after 72 hrs by Annexin-V FITC/propidium iodide staining based flow cytometry (reference value: 4.6%); format: functional
[32] = Antiproliferative activity against human NB1 hTERT cells after 72 hrs by XTT assay; format: functional, cell-based; in short: as §1

With Cc1[nH]c2c(c1-c1nnc(-c3ccccc3)o1)Cc1ccccc1-2 the Activity (MCF7 [1]) was “Active”, the IC50 [2] was 60 nM and the IC50 [3] was 70 nM. For the same compound, the IC50 [4] was 240 nM, the IC50 [5] was 380 nM and the “Ratio IC50” value (HeLa) was 28 - 34. The “Ratio IC50” value (MCF7 [6]) was 28 - 34, the IC50 [7] was 190 nM and the inhibition at 0.03 µM [8] was ≤ 50%. The Activity [9] was 32.5%, the Activity [10] was 22.2% and the Activity [11] was 6.3 to 10.4%. The Activity [12] was 14.5%, the Activity [13] was 74.6% and the Activity [14] was 34.3%. The Activity [15] was 9.7%, the Activity [16] was 6.1% and the Activity [17] was 36.9%. For the same compound, the Activity [18] was 10.6%, the Activity [19] was 46.4% and the Activity [20] was 11.1%. It also gave an Activity [21] of 10.8%, an Activity [22] of 65.3% and an Activity [23] of 42.9%. For the same compound, the Activity [24] was 82.6%, the Activity [25] was 23.3% and the Activity [26] was 82.6%. The Activity [27] was 58.8%, the “fold change (FC)” value (MCF7 [28]) was 2 - 3 and the viability at 72 h, 5 µM [29] was 86.6%. For the same compound, the Activity [30] was 8.3%, the Activity [31] was 13.2% and the IC50 [32] was 130 nM.
